Measurements published in ChEMBL document CHEMBL5120830, “New aldo-keto reductase 1C3 (AKR1C3) inhibitors based on the hydroxytriazole scaffold” (Eur J Med Chem, 2022).
In brackets after ≈: the same amount, converted by molar mass. Activity calls are given as the source filed them. No cut-off for these calls is given here.

How the values were obtained:
[1] = Solubility of the compound in PBS at pH 7.4 incubated for 24 hrs by UHPLC analysis; assay type: physicochemical
Procedure, shortened: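 About 1 mg of solid was shaken in 1 mL of 50 mM PBS pH 7.4 at 25 °C for 24 h, then filtered (0.45 μm). The filtrate was run on C18 UHPLC with a water/methanol gradient in 0.1% TFA, read at 254 and 230 nm. Concentration came from external calibration over 1-200 μM; detection limit 1 μM.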

[2] = target: T1, Aldo-keto reductase family 1 member C3 (Homo sapiens, UniProt P42330); assay: Inhibition of recombinant human AKR1C3 transfected in Escherichia coli BL21 (DE) assessed as reduction in NADPH production using S-tetralol as substrate by fluorescence based analysis
T1 sequence (P42330 whole entry): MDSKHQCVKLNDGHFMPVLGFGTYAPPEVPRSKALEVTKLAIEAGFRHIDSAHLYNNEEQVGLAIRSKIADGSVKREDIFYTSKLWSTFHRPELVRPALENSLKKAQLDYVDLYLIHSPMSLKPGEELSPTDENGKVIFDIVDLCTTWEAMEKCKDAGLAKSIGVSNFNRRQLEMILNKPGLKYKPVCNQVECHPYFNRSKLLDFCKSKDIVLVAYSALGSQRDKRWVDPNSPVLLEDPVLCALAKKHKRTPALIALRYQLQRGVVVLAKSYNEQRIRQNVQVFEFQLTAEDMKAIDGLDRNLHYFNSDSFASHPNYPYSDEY
Procedure, shortened: (§1)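 GST-tagged human AKR1C2 or AKR1C3 made in bacteria (IPTG 0.5 mM, 2 h), purified on glutathione sepharose and thrombin-cleaved. Assay in 100 mM phosphate pH 7 with 200 μM NADP+ and 10% EtOH at 37 °C. S-tetralol was 15 μM for AKR1C2 and 160 μM for AKR1C3. NADPH fluorescence read at 340/460 nm. Inhibition from initial velocities versus solvent controls; ≥3 experiments in triplicate.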

[3] = target: T2, Aldo-keto reductase family 1 member C2 (Homo sapiens) (UniProt P52895); assay: Inhibition of recombinant human AKR1C2 transfected in Escherichia coli BL21 (DE) assessed as reduction in NADPH production at 100 uM using S-tetralol as substrate by fluorescence based analysis relative to control; procedure, shortened: as §1
T2 sequence (whole entry): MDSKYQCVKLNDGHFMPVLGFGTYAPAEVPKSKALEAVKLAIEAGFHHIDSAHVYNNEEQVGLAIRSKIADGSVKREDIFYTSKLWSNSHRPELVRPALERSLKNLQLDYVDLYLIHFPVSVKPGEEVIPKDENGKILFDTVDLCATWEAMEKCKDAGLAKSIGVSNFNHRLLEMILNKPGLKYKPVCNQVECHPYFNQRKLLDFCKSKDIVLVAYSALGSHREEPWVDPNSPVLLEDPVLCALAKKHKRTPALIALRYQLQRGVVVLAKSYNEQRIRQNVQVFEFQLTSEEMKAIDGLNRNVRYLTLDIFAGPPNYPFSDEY

[4] = tested on: CWR22R; assay: Antiproliferative activity against human 22Rv1 cells expressing AKR1C3 assessed as inhibition of cell growth incubated for 72 hrs by SRB assay; assay type: functional, cell-based; conditions: 22Rv1, 72 h
Procedure, shortened: (§2)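 22RV1 cells in RPMI with 10% FCS, 37 °C, 5% CO2. Seeded at 10,000/well in medium with 10% charcoal-stripped serum and left 24 h. Inhibitor dilutions in DMSO added in triplicate for 72 h; DMSO controls at most 1% v/v. Growth read by sulforhodamine B colorimetric assay. IC50 from the mean of three separate experiments.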

[5] = Lipophilicity, logD of the compound in n-octanol and phosphate buffer at pH 7.4 incubated for 4 hrs by UV-Vis spectrophotometer based shake flask method; assay type: physicochemical
Procedure, shortened: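 Shake-flask logD between n-octanol and 50 mM PBS pH 7.4 (ionic strength 0.15 M, KCl). The phases were pre-saturated for 4 h, then shaken ~20 min with compound and centrifuged. Aqueous concentration was read by UV at λmax against calibration curves. Each value averages at least six measurements.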

[6] = target: T2, Aldo-keto reductase family 1 member C2 (Homo sapiens); assay: Inhibition of recombinant human AKR1C2 transfected in Escherichia coli BL21 (DE) assessed as reduction in NADPH production at 20 uM using S-tetralol as substrate by fluorescence based analysis relative to control; procedure, shortened: as §1
[7] = target: T2, Aldo-keto reductase family 1 member C2 (Homo sapiens); assay: Inhibition of recombinant human AKR1C2 transfected in Escherichia coli BL21 (DE) assessed as reduction in NADPH production at 50 uM using S-tetralol as substrate by fluorescence based analysis relative to control; procedure, shortened: as §1
[8] = target: T3, Aldo-keto reductase family 1 member C2 (Homo sapiens, UniProt P52895); assay: Inhibition of recombinant human AKR1C2 transfected in Escherichia coli BL21 assessed as reduction in NADP+-dependent S-tetralol oxidation incubated for 20 mins by absorbance based analysis
T3 sequence (P52895 whole entry): T2 sequence (whole entry)

[9] = tested on: CWR22R; assay: Inhibition of prostate specific antigen expression in human 22Rv1 cells expressing AKR1C3 at 5 to 50 uM incubated for 72 hrs by Western blot analysis; assay type: functional, cell-based; conditions: dose 5-50 µM
Procedure, shortened: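 22RV1 cells seeded at 300,000/well in charcoal-stripped serum medium for 24 h, then treated 72 h at 5 or 50 μM in DMSO (≤0.5% v/v). RIPA lysates of 30 μg protein blotted with anti-PSA (1:500, overnight 4 °C) and HRP secondary. β-actin was the loading control. Densitometric PSA/β-actin as fold change; duplicate.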

[10] = tested on: CWR22R; assay: Antiproliferative activity against human 22Rv1 cells expressing AKR1C3 assessed as reduction in cell viability at 40 to 60 uM incubated for 72 hrs in presence of abiraterone by SRB assay relative to either drug alone; assay type: functional; conditions: dose 40-60 µM
Procedure, shortened: (§3)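 Co-treatment in 22RV1 cells seeded in charcoal-stripped serum medium. Test compound at 40 or 60 μM was given for 72 h with 10 μM abiraterone or 30 μM enzalutamide, or with no drug. Growth was read by SRB assay and expressed as % T/C (mean OD treated / mean OD control × 100).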

[11] = tested on: CWR22R; assay: Antiproliferative activity against human 22Rv1 cells expressing AKR1C3 assessed as reduction in cell viability at 40 to 60 uM incubated for 72 hrs in presence of , enzalutamide by SRB assay relative to either drug alone; assay type: functional; conditions: dose 40-60 µM; procedure, shortened: as §3
[12] = Ionization constant, pKa of the compound by potentiometric titration method; assay type: physicochemical
Procedure, shortened: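 pKa was measured by potentiometric titration on a Sirius T3 in MDM cosolvent (20% acetonitrile, 20% dioxane, 20% methanol), with added percentages varied.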

[13] = tested on: CWR22R; assay: Antiproliferative activity against human 22Rv1 cells expressing AKR1C3 assessed as reduction in cell viability at 100 uM incubated for 72 hrs by SRB assay relative to control; assay type: functional; procedure, shortened: as §2
[14] = Inhibition of androstenedione induced testosterone production in human 22Rv1 cells expressing AKR1C3 assessed as reduction in testosterone level to 0.5 uM pretreated for 1 hr followed by androstenedione addition and measured after 24 hrs by ELISA relative to control; assay type: functional, CWR22R; conditions: time 25 hrs
Procedure, shortened: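 22RV1 cells seeded at 30,000/well in medium with 10% charcoal-stripped serum and left 24 h. Inhibitor added 1 h before 30 nM androstenedione, then 24 h more. Supernatant (1:2) assayed for testosterone by ELISA read at 405 nm against a standard curve. Mean of three experiments, each in triplicate.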

solubility at 24 h [1] [µM]	IC50 [2] [µM]	inhibition [3] [%]	logD at 4 h [5]	inhibition [6] [%]	inhibition [7] [%]	IC50 [8] [µM]	pKa [12]	Compound	IC50 [4] [µM]	inhibition [9]	Activity [10] [%]	Activity [11] [%]	Activity [13] [%]	inhibition at 0.5 µM [14] [%]
< 1	0.22	–	2.59	–	31.6	–	–	COc1ccc(Cn2nnc(O)c2C(=O)Nc2cccc(-c3ccc(OC)cc3)c2)cc1	50.1	–	–	–	–	–
2.05 (≈ 0.854 µg/mL)	0.31	37.9	2.19	–	–	–	–	COc1ccc(Cn2nnc(O)c2C(=O)Nc2cccc(-c3ccc(O)cc3)c2)cc1	67.5	–	–	–	–	–
< 1	0.26	45.3	2.5	–	–	–	–	COc1ccc(Cn2nnc(O)c2C(=O)Nc2cccc(-c3cccc(OC)c3)c2)cc1	59	–	–	–	–	–
< 1	0.069	30.5	2.3	–	–	–	–	COc1ccc(Cn2nnc(O)c2C(=O)Nc2cccc(-c3ccccc3)c2)cc1	52.1	Active	>20	30	–	20

Further lines, the compound ahead of its results:

Compound	solubility at 24 h [1] [µM]	IC50 [2] [µM]	inhibition [3] [%]	logD at 4 h [5]	inhibition [6] [%]	inhibition [7] [%]	IC50 [8] [µM]	pKa [12]	IC50 [4] [µM]	inhibition [9]	Activity [10] [%]	Activity [11] [%]	Activity [13] [%]	inhibition at 0.5 µM [14] [%]
COc1ccc(Cn2nnc(O)c2C(=O)Nc2ccc(Oc3ccccc3)cc2)cc1	< 1	0.27	57.8	–	–	–	–	–	58.2	–	–	–	–	–
COc1ccc(Cn2nnc(O)c2C(=O)Nc2ccc(-c3ccccc3)cc2)cc1	< 1	0.47	–	2.19	30	–	–	–	57.9	–	–	–	–	–
COc1ccc(Cn2nnc(O)c2C(=O)Nc2cccc(C(F)(F)F)c2)cc1	21.2 (≈ 8.32 µg/mL)	–	59.9	1.1	–	–	–	–	–	–	–	–	–	–
COc1ccc2[nH]c(C(=O)N3CCC(CC(C)(C)O)CC3)cc2c1 [ASP-9521]	–	–	–	–	–	–	> 20	–	–	–	–	–	–	–
COc1ccc(Cn2nnc(O)c2C(=O)Nc2cc(C(F)(F)F)cc(C(F)(F)F)c2)cc1	6.91 (≈ 3.18 µg/mL)	0.4	33.6	2.47	–	–	–	–	33.8	–	–	–	–	–
COc1ccc(Cn2nnc(O)c2C(=O)Nc2cccc(Oc3ccccc3)c2)cc1	< 1	0.11	72.8	–	–	–	–	–	65	Active	>20	50	–	–
COc1ccc(Cc2onc(O)c2C(=O)Nc2cccc(-c3ccccc3)c2)cc1	10.8 (≈ 4.3 µg/mL)	0.19	7.32	2.16	–	–	–	4.5	54.8	–	–	–	–	–
COc1ccc(Cn2nnc(O)c2C(=O)Nc2cccc(-c3cccc(O)c3)c2)cc1	40.3 (≈ 16.8 µg/mL)	0.21	38.5	2.25	–	–	–	4.9	75.7	–	–	–	–	–
COc1ccc(Cn2nnc(O)c2C(=O)Nc2ccc3c(c2)ncn3-c2ccccc2)cc1	1.25 (≈ 0.551 µg/mL)	1.63	–	2.19	–	–	–	–	> 100	–	–	–	36.88	–
